Assay results taken from ChEMBL document CHEMBL1144032, “Potent antagonists of the CCR2b receptor. Part 3: SAR of the (R)-3-aminopyrrolidine series” (Bioorg Med Chem Lett, 2008).
Active and inactive are the calls of the source. The rule behind the calls is not given here.

Assays:
[1] = molecular target: T1, C-C chemokine receptor type 2 (Homo sapiens, UniProt P41597); assay: Displacement of [125I]MCP1 from human CCR2b in THP1 cells; type: cell-based, THP-1
Summary of the method: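 Radioligand competition with [125I]-MCP-1 on THP-1 cells. IC50 taken from dose-response curves built from duplicate points; where SD is given, value is mean of at least three independent experiments.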
Target sequence in this assay (P41597 whole entry): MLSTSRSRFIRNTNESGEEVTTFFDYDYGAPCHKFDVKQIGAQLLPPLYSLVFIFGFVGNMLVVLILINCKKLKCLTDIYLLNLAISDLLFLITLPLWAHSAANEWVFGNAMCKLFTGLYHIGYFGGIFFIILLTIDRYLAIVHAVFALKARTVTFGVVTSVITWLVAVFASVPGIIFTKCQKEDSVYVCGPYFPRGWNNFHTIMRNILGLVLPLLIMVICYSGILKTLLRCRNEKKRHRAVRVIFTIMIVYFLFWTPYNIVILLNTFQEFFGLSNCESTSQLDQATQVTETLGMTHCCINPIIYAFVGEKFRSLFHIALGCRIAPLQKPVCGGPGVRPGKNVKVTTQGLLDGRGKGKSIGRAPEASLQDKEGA

[2] = molecular target: T1, C-C chemokine receptor type 2; assay: Antagonist activity at human CCR2 in THP1 cells assessed as inhibition of MCP1-induced calcium flux; type: functional, cell-based, THP-1
Summary of the method: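 THP-1 cells grown in HBSS loading buffer with 1% FBS and 20 mM HEPES, spun down, then loaded 30 min with Fluo-3 AM (2 million cells/mL, 4 µM dye, 20 mM HEPES, 0.1% BSA, 5 mM probenecid). Washed three times into HEPES/NaCl/glucose buffer with 2.5 mM probenecid, 1.25 mM CaCl2 and 0.1% BSA; 150,000 cells/well. Compound added 3 min before 10^-7 M human MCP-1; intracellular Ca2+ read by FLIPR.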
Target sequence in this assay (P41597 whole entry): as above

[3] = molecular target: T1, C-C chemokine receptor type 2; assay: Antagonist activity at human CCR2 in THP1 cells assessed as inhibition of calcium flux in absence of MCP1; type: functional, cell-based; conditions: THP-1
Target sequence in this assay (P41597 whole entry, looked up): as the sequence (P41597 whole entry) above

[4] = molecular target: T2, C-C chemokine receptor type 1 (Homo sapiens, UniProt P32246); assay: Displacement of [125I]MIP-1alpha from human CCR1 in THP cells
T2 sequence (P32246 whole entry): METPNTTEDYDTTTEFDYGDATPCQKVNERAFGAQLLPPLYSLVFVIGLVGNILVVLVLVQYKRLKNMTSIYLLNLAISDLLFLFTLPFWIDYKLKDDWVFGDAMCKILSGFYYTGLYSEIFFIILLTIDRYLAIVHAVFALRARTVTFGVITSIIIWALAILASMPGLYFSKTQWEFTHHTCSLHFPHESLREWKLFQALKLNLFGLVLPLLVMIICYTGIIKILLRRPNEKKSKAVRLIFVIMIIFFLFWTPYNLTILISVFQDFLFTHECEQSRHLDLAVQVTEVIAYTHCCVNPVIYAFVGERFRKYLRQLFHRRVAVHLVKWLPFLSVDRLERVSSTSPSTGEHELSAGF

[5] = molecular target: T3, C-C chemokine receptor type 1 (Homo sapiens) (UniProt P32246); assay: Displacement of [125I]MIP-1alpha from human CCR1 in THP cells at 1 uM
T3 sequence (whole entry): T2 sequence (P32246 whole entry)

[6] = molecular target: T1, C-C chemokine receptor type 2; assay: Displacement of [125I]MCP1 from human CCR2b in HEK293 cells; type: cell-based
Summary of the method: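 Competition for [125I]-MCP-1 binding on HEK293 cells transfected with human CCR2b receptor.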
Target sequence in this assay (P41597 whole entry): as the sequence (P41597 whole entry) above

SMILES | IC50 [1] [nM] | also measured
O=C(CNC(=O)c1cccc(C(F)(F)F)c1)N[C@@H]1CCN(Cc2cccc(Cl)c2)C1 | > 5000 | –
COc1cc(CN2CC[C@@H](NC(=O)CNC(=O)c3cc(C(F)(F)F)ccc3N)C2)ccc1O | 39 | –
O=C(CNC(=O)c1ccccc1Cl)N[C@@H]1CCN(Cc2ccc(Cl)cc2)C1 | > 10000 | –
COc1ccc(CN2CC[C@@H](NC(=O)CNC(=O)c3cccc(C(F)(F)F)c3)C2)cc1 | 114 | –
Nc1cc(CN2CC[C@@H](NC(=O)CNC(=O)c3cc(C(F)(F)F)ccc3N)C2)ccc1O | 14 | –
O=C(CNC(=O)c1cccc(C(F)(F)F)c1)N[C@@H]1CCN(Cc2ccc(O)cc2)C1 | 226 | IC50 [2]: 365 nM; Activity [3]: inactive
COc1ccc(CN2CC[C@@H](NC(=O)CNC(=O)c3cc(C(F)(F)F)ccc3N)C2)cc1O | 53 | –
O=C(CNC(=O)c1ccc(Cl)cc1)N[C@@H]1CCN(Cc2ccc(Cl)cc2)C1 | > 5000 | –
C=Cc1ccc(CN2CC[C@@H](NC(=O)CNC(=O)c3cc(C(F)(F)F)ccc3N)C2)cc1 | 19 | –
Cc1ccc(C(=O)NCC(=O)N[C@@H]2CCN(Cc3ccc(Cl)cc3)C2)cc1 | 10000 | –
O=C(CNC(=O)c1cccc(Br)c1)N[C@@H]1CCN(Cc2ccc(Cl)cc2)C1 | 785 | –
O=C(CNC(=O)c1ccc(C(F)(F)F)cc1)N[C@@H]1CCN(Cc2ccc(Cl)cc2)C1 | > 5000 | –
O=C(CNC(=O)c1cccc(C(F)(F)F)c1)N[C@@H]1CCN(Cc2ccc([N+](=O)[O-])cc2)C1 | 1550 | –
Nc1ccc(Br)cc1C(=O)NCC(=O)N[C@@H]1CCN(Cc2ccc(Cl)cc2)C1 | 643 | –
Nc1ccc(C(F)(F)F)cc1C(=O)NCC(=O)N[C@@H]1CCN(Cc2ccc(Cl)cc2)C1 | 26 | IC50 [4]: > 1000 nM; IC50 [2]: 23.1 nM; inhibition [5]: 25%; IC50 [6]: 45 nM; Activity [3]: inactive
Nc1ccc([N+](=O)[O-])cc1C(=O)NCC(=O)N[C@@H]1CCN(Cc2ccc(Cl)cc2)C1 | 208 | –
Nc1cccc(C(=O)NCC(=O)N[C@@H]2CCN(Cc3ccc(Cl)cc3)C2)c1 | > 10000 | –
Cc1ccccc1C(=O)NCC(=O)N[C@@H]1CCN(Cc2ccc(Cl)cc2)C1 | > 10000 | –
O=C(CNC(=O)c1cccc(F)c1)N[C@@H]1CCN(Cc2ccc(Cl)cc2)C1 | 4330 | –
N#Cc1ccc(CN2CC[C@@H](NC(=O)CNC(=O)c3cccc(C(F)(F)F)c3)C2)cc1 | 2650 | –

SMILES | IC50 [1] [nM] | also measured
O=C(CNC(=O)c1cccc(C(F)(F)F)c1)N[C@@H]1CCN(Cc2ccc(F)cc2)C1 | 960 | –
Cc1ccc(CN2CC[C@@H](NC(=O)CNC(=O)c3cc(C(F)(F)F)ccc3N)C2)cc1 | 20 | –
Nc1ccc(C(F)(F)F)cc1C(=O)NCC(=O)N[C@@H]1CCN(Cc2ccc(O)cc2)C1 | 42 | –
COc1cccc(CN2CC[C@@H](NC(=O)CNC(=O)c3cccc(C(F)(F)F)c3)C2)c1 | 3170 | –
CSc1ccc(CN2CC[C@@H](NC(=O)CNC(=O)c3cccc(C(F)(F)F)c3)C2)cc1 | 204 | –
Cc1ccc(CN2CC[C@@H](NC(=O)CNC(=O)c3cc(C(F)(F)F)ccc3N)C2)cc1N | 6.1 | –
Cc1cccc(C(=O)NCC(=O)N[C@@H]2CCN(Cc3ccc(Cl)cc3)C2)c1 | 2380 | –
Nc1cc(CN2CC[C@@H](NC(=O)CNC(=O)c3cc(C(F)(F)F)ccc3N)C2)ccc1Cl | 4.1 | –
COc1ccccc1CN1CC[C@@H](NC(=O)CNC(=O)c2cccc(C(F)(F)F)c2)C1 | 1360 | –
O=C(CNC(=O)c1cccc([N+](=O)[O-])c1)N[C@@H]1CCN(Cc2ccc(Cl)cc2)C1 | 832 | –
O=C(CNC(=O)c1cccc(C(F)(F)F)c1)N[C@@H]1CCN(Cc2ccccc2-c2ccc3ccccc3c2)C1 | 759 | –
CCc1ccc(CN2CC[C@@H](NC(=O)CNC(=O)c3cccc(C(F)(F)F)c3)C2)cc1 | 59 | –
C=Cc1ccc(CN2CC[C@@H](NC(=O)CNC(=O)c3cccc(C(F)(F)F)c3)C2)cc1 | 121 | –
COc1cc(CN2CC[C@@H](NC(=O)CNC(=O)c3cccc(C(F)(F)F)c3)C2)ccc1O | 153 | –
Nc1ccc(Cl)cc1C(=O)NCC(=O)N[C@@H]1CCN(Cc2ccc(Cl)cc2)C1 | 730 | –
Nc1ccc(C(F)(F)F)cc1C(=O)NCC(=O)N[C@@H]1CCN(Cc2ccc(Cl)cc2Cl)C1 | 96 | –
N#Cc1cccc(C(=O)NCC(=O)N[C@@H]2CCN(Cc3ccc(Cl)cc3)C2)c1 | > 10000 | –
Nc1ccc(I)cc1C(=O)NCC(=O)N[C@@H]1CCN(Cc2ccc(Cl)cc2)C1 | 308 | –
O=C(CNC(=O)c1cccc(C(F)(F)F)c1)N[C@@H]1CCN(Cc2ccc(Br)cc2)C1 | 166 | –
CC(=O)Nc1ccc(CN2CC[C@@H](NC(=O)CNC(=O)c3cccc(C(F)(F)F)c3)C2)cc1 | 305 | –

SMILES | IC50 [1] [nM] | also measured
Cc1ccccc1CN1CC[C@@H](NC(=O)CNC(=O)c2cccc(C(F)(F)F)c2)C1 | 960 | –
Cc1cccc(CN2CC[C@@H](NC(=O)CNC(=O)c3cccc(C(F)(F)F)c3)C2)c1 | 3100 | –
O=C(CNC(=O)c1ccccc1C(F)(F)F)N[C@@H]1CCN(Cc2ccc(Cl)cc2)C1 | > 10000 | –
Nc1ccccc1C(=O)NCC(=O)N[C@@H]1CCN(Cc2ccc(Cl)cc2)C1 | > 10000 | –
COc1cccc(C(=O)NCC(=O)N[C@@H]2CCN(Cc3ccc(Cl)cc3)C2)c1 | > 10000 | –
O=C(CNC(=O)c1cccc(OC(F)(F)F)c1)N[C@@H]1CCN(Cc2ccc(Cl)cc2)C1 | 489 | –
CCc1ccc(CN2CC[C@@H](NC(=O)CNC(=O)c3cc(C(F)(F)F)ccc3N)C2)cc1 | 11 | IC50 [2]: 5.3 nM; Activity [3]: inactive
COc1ccc(CN2CC[C@@H](NC(=O)CNC(=O)c3cc(C(F)(F)F)ccc3N)C2)cc1N | 5.3 | –
O=C(CNC(=O)c1cccc(C(F)(F)F)c1)N[C@@H]1CCN(Cc2ccccc2)C1 | 690 | –
O=C(CNC(=O)c1ccccc1)N[C@@H]1CCN(Cc2ccc(Cl)cc2)C1 | > 10000 | –
O=C(CNC(=O)c1cccc(C(F)(F)F)c1)N[C@@H]1CCN(Cc2ccc(OC(F)(F)F)cc2)C1 | 610 | –
O=C(CNC(=O)c1cccc(Cl)c1)N[C@@H]1CCN(Cc2ccc(Cl)cc2)C1 | 2400 | –
O=C(CNC(=O)c1cccc(C(F)(F)F)c1)N[C@@H]1CCN(Cc2ccc(Cl)cc2Cl)C1 | 300 | –
O=C(CNC(=O)c1cccc(C(F)(F)F)c1)N[C@@H]1CCN(Cc2ccccc2Cl)C1 | 630 | –
Cc1ccc(CN2CC[C@@H](NC(=O)CNC(=O)c3cccc(C(F)(F)F)c3)C2)cc1 | 116 | IC50 [2]: 64 nM; Activity [3]: inactive
Nc1ccc(OC(F)(F)F)cc1C(=O)NCC(=O)N[C@@H]1CCN(Cc2ccc(Cl)cc2)C1 | 88 | –
COc1ccc(CN2CC[C@@H](NC(=O)CNC(=O)c3cc(C(F)(F)F)ccc3N)C2)cc1 | 20 | –
Cc1ccc(CN2CC[C@@H](NC(=O)CNC(=O)c3cc(C(F)(F)F)ccc3N)C2)c(C)c1 | 3.2 | IC50 [2]: 7.5 nM; Activity [3]: inactive
